Experimental data reported in ChEMBL document CHEMBL1156741, “Development of photoaffinity probes for gamma-secretase equipped with a nitrobenzenesulfonamide-type cleavable linker” (Bioorg Med Chem Lett, 2009).
Calls of active or inactive are those of the source. The calls are words filed in the database; no cut-off is given here.

Columns and labels:
[1] = Inhibition of gamma-secretase assessed as inhibition of Abeta40 generation at 1 uM
[2] = Inhibition of gamma-secretase assessed as inhibition of Abeta42 generation at 1 uM
[3] = target: T1, Gamma-secretase (Homo sapiens) (UniProt Q96BI3+Q9NZ42+Q8WW43+P49768+Q92542+P49810); test: Binding affinity to gamma-secretase in human HeLa cell lysate assessed as presenilin 1 C-terminal fragment photolabeling by Western blotting; format: cell-free
Summary of the method: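 CHAPSO-solubilized HeLa cell lysate (about 150 µg) was mixed with the probe and photolabeled. PS1 CTF labeling was then detected by western blotting on nitrocellulose with chemiluminescence.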

[4] = target: T1, Gamma-secretase (Homo sapiens); test: Binding affinity to gamma-secretase in human HeLa cell lysate assessed as biotinylated presenilin 1 C-terminal fragment by Western blotting in presence of 2-mercaptoethanol; format: cell-free
Summary of the method: (§1)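 Streptavidin sepharose beads carrying biotinylated proteins captured after photolabeling were treated in carbonate buffer (pH 9.2) with 2% SDS, with or without 3% 2-mercaptoethanol, for 4 h at 20 °C. Proteins were transferred to nitrocellulose and detected by western blotting with chemiluminescence.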

[5] = target: T1, Gamma-secretase (Homo sapiens); test: Binding affinity to gamma-secretase in human HeLa cell lysate assessed as biotinylated presenilin 1 C-terminal fragment by Western blotting in absence of 2-mercaptoethanol; format: cell-free; summary of the method: as §1

Row | Compound | inhibition [1] | inhibition [2] | Activity [3] | Activity [4] | Activity [5]
1 | C[C@H](NC(=O)Cc1cc(F)cc(F)c1)C(=O)N[C@H](C(=O)OC(C)(C)C)c1ccccc1 | 77.4% | 76.3% | – | – | –
2 | C[C@H](NC(=O)[C@@H](NC(=O)Cc1cc(F)cc(F)c1)c1ccccc1)C(=O)NCc1ccc(C(=O)c2ccc(CNCCCCCCCC(=O)NCCCN(C)S(=O)(=O)c3ccc(C(=O)NCCCCCC(=O)CCCC[C@@H]4SC[C@@H]5NC(=O)N[C@@H]54)cc3[N+](=O)[O-])cc2)cc1 | 62.8% | 66.2% | Active | Active | inactive
3 | C[C@H](NC(=O)[C@@H](NC(=O)Cc1cc(F)cc(F)c1)c1ccccc1)C(=O)NCc1ccc(C(=O)c2ccc(CNCCCCCC(=O)NCCCN(C)S(=O)(=O)c3ccc(C(=O)NCCCCCC(=O)CCCC[C@@H]4SC[C@@H]5NC(=O)N[C@@H]54)cc3[N+](=O)[O-])cc2)cc1 | 54.9% | 60.2% | Active | – | –
4 | C[C@H](NC(=O)[C@@H](NC(=O)Cc1cc(F)cc(F)c1)c1ccccc1)C(=O)NCc1ccc(C(=O)c2ccc(CNCCCCCC(=O)NCCCCCCCN(C)S(=O)(=O)c3ccc(C(=O)NCCCCCC(=O)CCCC[C@@H]4SC[C@@H]5NC(=O)N[C@@H]54)cc3[N+](=O)[O-])cc2)cc1 | 78.2% | 59.3% | Active | – | –
5 | C[C@H](NC(=O)[C@@H](NC(=O)Cc1cc(F)cc(F)c1)c1ccccc1)C(=O)NCc1ccc(C(=O)c2ccc(CNCCCCCCCC(=O)NCCCCCCCN(C)S(=O)(=O)c3ccc(C(=O)NCCCCCC(=O)CCCC[C@@H]4SC[C@@H]5NC(=O)N[C@@H]54)cc3[N+](=O)[O-])cc2)cc1 | 62.3% | 89.3% | Active | – | –
6 | C[C@H](NC(=O)[C@@H](NC(=O)Cc1cc(F)cc(F)c1)c1ccccc1)C(=O)NCc1ccc(C(=O)c2ccc(CNCC(=O)NCCCCCCCN(C)S(=O)(=O)c3ccc(C(=O)NCCCCCC(=O)CCCC[C@@H]4SC[C@@H]5NC(=O)N[C@@H]54)cc3[N+](=O)[O-])cc2)cc1 | 81.9% | 77% | Active | – | –
